m5-HT2A agonist: mouse Htr2a agonists via beta-arrestin recruitment, primary screen, cell-based, luminescence | CHO-K1 mHTR2A beta-arrestin complementation; percent of 30 µM serotonin response | actives 0.66% (n = 360,000) | 5-hydroxytryptamine receptor 2A (Mus musculus), P35363 | activation, % at 7.6 µM;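 active = activation above a run cutoff, the mean activation of all tested compounds plus 3 SD, cut at about 14% in these data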;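 also: 0% = plate median of compound wells and 100% = 30 µM serotonin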
Target sequence (P35363 whole entry, looked up): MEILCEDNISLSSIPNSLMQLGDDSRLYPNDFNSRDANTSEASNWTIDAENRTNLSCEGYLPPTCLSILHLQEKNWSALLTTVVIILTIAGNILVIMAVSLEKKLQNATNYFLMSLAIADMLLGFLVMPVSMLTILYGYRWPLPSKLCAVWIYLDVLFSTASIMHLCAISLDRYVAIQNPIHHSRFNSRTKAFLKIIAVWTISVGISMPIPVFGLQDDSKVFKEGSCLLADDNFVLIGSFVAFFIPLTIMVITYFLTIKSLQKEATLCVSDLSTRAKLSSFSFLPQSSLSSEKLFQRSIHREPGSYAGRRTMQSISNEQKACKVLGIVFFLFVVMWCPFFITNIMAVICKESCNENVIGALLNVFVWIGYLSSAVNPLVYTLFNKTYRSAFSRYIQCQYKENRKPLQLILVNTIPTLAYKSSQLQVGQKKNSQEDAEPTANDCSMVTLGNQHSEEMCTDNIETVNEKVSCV
EBI2 antag: EBI2 receptor antagonists, beta-arrestin recruitment, primary screen, cell-based, luminescence, 7a,25-OHC stimulation, uHTS | 7a,25-OHC stimulated | inhibition, % at 5 µM | actives 0.81% (n = 360,000) | G-protein coupled receptor 183 (Homo sapiens), P32249 | AID 651636, 2012; in the data active = inhibition above about 38%;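 also: enzyme fragment complementation signal reports receptor beta-arrestin coupling in cells; 0% = agonist plus DMSO wells and 100% = wells without agonist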
MC4R antag cAMP: MC4R antagonists of cAMP signaling, primary screen, cell-based, TR-FRET, antagonist arm of biased-ligand search; Melanocortin receptor 4 (Homo sapiens), P32245; MC4R-expressing cells, MTII-stimulated cAMP, LANCE TR-FRET; inhibition, % at 6.5 µM; actives 0.48% (n = 360,000); AID 540295, 2011;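 active = inhibition above its plate's cutoff, the mean of tested wells on that plate plus 3 SD, cut at about 29% in these data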;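 also: 0% = Melanotan II alone and 100% = Melanotan II plus saturating MCL0020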
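Material: U2OS-MC4R stable cell line | Reagent: Melanotan II challenge after compound preincubation | Doses: One concentration, 6.5 µM nominal | Incubation: 30-min compound preincubation, 1-h Melanotan II challenge, 1-h detection, room temperature | Signal: TR-FRET cAMP assay | Replicates: One well per compound, no replicates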
MC4R ag barr: MC4R agonists recruiting beta-arrestin, primary screen, cell-based, luminescence, agonist arm of biased-ligand search; activation, % at 8.9 µM; Melanocortin receptor 4 (Homo sapiens), P32245; U2OS MC4R beta-arrestin complementation; percent of melanotan II response, DMSO zero; actives 0.98% (n = 360,000);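 active = activation above a per-plate cutoff, the mean activation of sample wells on that plate plus 3 SD, cut at about 8% in these data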
MC4R barr ag: MC4R beta-arrestin agonists, retest, confirmation, cell-based, luminescence, U2OS. U2OS MC4R beta-arrestin recruitment; scaled DMSO 0%, Melanotan II 100%. AID 602192, 2012. activation, % at 8.9 µM. actives 31% (n = 2,400). shares compounds with MC4R ag barr;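 active = mean activation across replicates above the hit cutoff set in the earlier primary screen, cut at about 8% in these data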
MOR DOR agonist: agonists of MOR-DOR heterodimerization, counter-screen for MC4R biased agonist project, cell-based, luminescence | shares compounds with MC4R ag barr | U2OS PathHunter beta-arrestin, beta-gal luminescence; percent of deltorphin B response, DMSO zero | activation, % at 9.2 µM | actives 5.8% (n = 2,400) | AID 602194, 2012;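 active = mean activation across replicates exceeds the hit threshold derived in the earlier primary screen, cut at about 18% in these data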;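 also: 100% = deltorphin B at 0.9 µM final and 0% = DMSO alone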
The depositor's hits bear a star. Hits are enriched below; roughly 2.8% of the tested compounds scored in any of these assays.

For Cc1ccc(N2CCN(C3=NC(=O)/C(=C\c4cn[nH]c4-c4ccccc4)S3)CC2)cc1 the results were m5-HT2A agonist -5, EBI2 antag 6, MC4R antag cAMP 8, MC4R ag barr 18*, MC4R barr ag 4 and MOR DOR agonist 3.
Screening CC(C)(C)c1cc(-c2ccco2)c(C#N)c(SCC#N)n1 returned m5-HT2A agonist 3, EBI2 antag 11, MC4R antag cAMP 13, MC4R ag barr 19*, MC4R barr ag 1 and MOR DOR agonist 7.
`O=C(CN(CCc1ccccc1)S(=O)(=O)c1ccc(Cl)cc1)N/N=C/c1ccc2c(c1)OCO2` gave m5-HT2A agonist 2, EBI2 antag 13, MC4R antag cAMP 7, MC4R ag barr 25*, MC4R barr ag 7 and MOR DOR agonist 5.
For CCc1ccccc1NC(=O)C1CCN(C(=O)N2CCOc3ccccc32)CC1 the results were m5-HT2A agonist -6, EBI2 antag 3, MC4R antag cAMP 5 and MC4R ag barr 0.
Cc1cc(C)c2nc(-c3ccccn3)cc(C(=O)NCc3ccc(S(N)(=O)=O)cc3)c2c1 was read as m5-HT2A agonist 0, EBI2 antag 1, MC4R antag cAMP 2, MC4R ag barr 9.7*, MC4R barr ag 0 and MOR DOR agonist 5.
`CC(NS(=O)(=O)c1cccc(Cl)c1)C(=O)Nc1ccc(-c2nc3ccccc3s2)cc1` (stereo not given) gave m5-HT2A agonist 1, EBI2 antag 23, MC4R antag cAMP 19, MC4R ag barr 16*, MC4R barr ag 9.9* and MOR DOR agonist 7.
For O=C(O)CN1C(=O)/C(=C\c2cc(Br)ccc2OCc2ccc(Cl)cc2Cl)SC1=S the results were m5-HT2A agonist 0, EBI2 antag -3, MC4R antag cAMP 11, MC4R ag barr 11*, MC4R barr ag 8 and MOR DOR agonist 1.
Screening CCCCCCCC[n+]1cccc2c3ccccc3ccc21 returned m5-HT2A agonist -5, EBI2 antag -3, MC4R antag cAMP -13 and MC4R ag barr 7.
For COc1ccc(-c2csc(C(O)c3ccccc3)n2)cn1 (stereo not given) the results were m5-HT2A agonist -8, EBI2 antag -5, MC4R antag cAMP -9 and MC4R ag barr -2.
CCOC(=O)C1CCCN(C(=O)c2cc3cc(F)ccc3[nH]2)C1 (stereo not given) was read as m5-HT2A agonist 4, EBI2 antag 0, MC4R antag cAMP 10 and MC4R ag barr -2.
Screening COc1ccc(NC(=O)CN2CCN(c3ccccc3)CC2)cc1 returned m5-HT2A agonist 9, EBI2 antag -5, MC4R antag cAMP -1 and MC4R ag barr 1.
Screening CCOC(=O)c1[nH]c2ccc(OC)cc2c1NC(=O)c1ccc2c(c1)OCO2 returned m5-HT2A agonist -2, EBI2 antag -1, MC4R antag cAMP -1 and MC4R ag barr -1.
O=C(O)CCn1cc(-c2ccc(F)cc2)nc1-c1ccncc1 was read as m5-HT2A agonist 1, EBI2 antag -5, MC4R antag cAMP -10 and MC4R ag barr -1.
`COc1ccc(-c2nc3c(C)cc(Br)cn3c2Cc2cccc(Cl)c2)cc1OC` gave m5-HT2A agonist 7 and EBI2 antag 30.
For COc1nc(Nc2cccc(C)c2)nc(N2CCCCC2)n1 the results were m5-HT2A agonist 5, EBI2 antag -14, MC4R antag cAMP 9 and MC4R ag barr 0.
O=C(COC(=O)/C=C/c1ccc([N+](=O)[O-])cc1)NC(=O)NC1CCCCC1 was read as m5-HT2A agonist -4, EBI2 antag 4, MC4R antag cAMP -3, MC4R ag barr 19*, MC4R barr ag 7 and MOR DOR agonist 13.
